Legend:
[1] = HPLC analysis of extracellular cleavage of prodrugs to nucleosides in the medium; assay type: in vitro ADME; conditions: after 24 h incubation with 100 µM prodrug
Method in brief: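 Cells were exposed to prodrug for 24 h. Medium above the cells was sampled after centrifugation, deproteinized with TCA and neutralized, then analysed by HPLC-UV for parent drug, FdUrd and ETC. Means of 3–5 independent experiments ± SEM.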

[2] = system: HT-29 xenograft; assay: In vivo antitumor effect in human HT-29 xenograft model; set-up: species or system NMRI:nu/nu female mice; conditions: or., 40 mg/kg/inj
Method in brief: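 5-FU-resistant human HT-29 colon carcinoma cells were implanted subcutaneously in female nude mice. Dosing began at palpable tumour size on a q4dx3 schedule. Tumour volumes of treated mice (T) were compared with PBS-treated controls (C). Animals were killed once tumours exceeded 1 cm3.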

[3] = In vivo toxicity in HT-29 xenograft mice; set-up: species or system NMRI:nu/nu female mice; conditions: i.v. and oral treatment
[4] = LC-MS/MS detection of ETC and ETC-nucleotides in tumor and liver tissue; assay type: in vivo, NMRI:nu/nu female mice; conditions: 2 h after administration
Method in brief: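 Subcutaneous HT-29 xenografts were grown in female NMRI nude mice. Tumour and liver were taken 2 h after prodrug administration. ETC and its nucleotides were quantified by LC-MS/MS in MRM mode (transition 268.2/112.2).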

[5] = target: thymidylate synthase (TS) in intact FM3A/0 cells (Mus musculus, UniProt P07607); assay: TS in situ activity assay; assay type: cell-based, murine; conditions: 24 h exposure to 0.5 µM
Chain of thymidylate synthase (TS) in intact FM3A/0 cells (P07607 whole entry): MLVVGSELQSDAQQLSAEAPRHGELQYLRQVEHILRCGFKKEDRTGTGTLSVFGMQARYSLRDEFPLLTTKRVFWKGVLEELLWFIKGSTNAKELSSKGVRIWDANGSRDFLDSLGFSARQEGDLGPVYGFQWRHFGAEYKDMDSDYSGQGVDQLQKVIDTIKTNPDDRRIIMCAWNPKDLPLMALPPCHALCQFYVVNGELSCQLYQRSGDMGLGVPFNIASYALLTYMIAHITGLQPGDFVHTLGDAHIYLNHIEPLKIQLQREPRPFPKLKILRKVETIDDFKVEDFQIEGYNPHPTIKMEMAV

| inhibition of thymidylate synthase (TS) in situ [5] | Structure (SMILES) | parent drug still present in the medium [1] | Evaluation (in vivo activity) [2] | haematological side effects [3] | ETC and ETC-nucleotide accumulation in liver tissue [4] | ETC-nucleoside and ETC-nucleotide accumulation in tumor tissue ([4]; HT-29 xenograft) |
| --- | --- | --- | --- | --- | --- | --- |
|  | C#C[C@@]1(O)[C@@H](COP(=O)(O)OC[C@H]2O[C@@H](n3cc(F)c(=O)[nH]c3=O)C[C@@H]2O)O[C@@H](n2ccc(N)nc2=O)[C@@H]1O [ETC-FdUrd, 3′-C-Ethynylcytidylyl-(5′➔5′)-5-fluoro-2′-deoxyuridine] | More than 60% | orally active | did not result in any haematological side effects | accumulated in the liver tissue | accumulated to a high extent in the tumor tissue |
| inhibited almost completely | O=c1[nH]c(=O)n([C@H]2C[C@H](O)[C@@H](CO)O2)cc1F [FdUrd, 5-fluoro-2′-deoxyuridine] |  |  |  |  |  |
